This note sets out measurements from ChEMBL document CHEMBL1781905, “Discovery and optimization of N-acyl and N-aroylpyrazolines as B-Raf kinase inhibitors” (Bioorg Med Chem Lett, 2010).

Experiment [1] deals with T1, Serine/threonine-protein kinase B-raf (Homo sapiens, UniProt P15056, V600E). In words: Inhibition of human B-Raf V600E mutant after 3 hrs. In a few lines: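 Radiometric assay using 20 nM B-Raf V600E. It measures phosphorylation of a biotinylated surrogate peptide by ³³P-ATP in 50 mM HEPES pH 7.5 with 10 mM DTT and 50 mM MnCl₂ at 30 °C for 3 h. The reaction is stopped with 100 mM EDTA, captured 2 h on a streptavidin FlashPlate and scintillation-counted.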
T1 sequence (P15056 2-766 V600E limits assumed): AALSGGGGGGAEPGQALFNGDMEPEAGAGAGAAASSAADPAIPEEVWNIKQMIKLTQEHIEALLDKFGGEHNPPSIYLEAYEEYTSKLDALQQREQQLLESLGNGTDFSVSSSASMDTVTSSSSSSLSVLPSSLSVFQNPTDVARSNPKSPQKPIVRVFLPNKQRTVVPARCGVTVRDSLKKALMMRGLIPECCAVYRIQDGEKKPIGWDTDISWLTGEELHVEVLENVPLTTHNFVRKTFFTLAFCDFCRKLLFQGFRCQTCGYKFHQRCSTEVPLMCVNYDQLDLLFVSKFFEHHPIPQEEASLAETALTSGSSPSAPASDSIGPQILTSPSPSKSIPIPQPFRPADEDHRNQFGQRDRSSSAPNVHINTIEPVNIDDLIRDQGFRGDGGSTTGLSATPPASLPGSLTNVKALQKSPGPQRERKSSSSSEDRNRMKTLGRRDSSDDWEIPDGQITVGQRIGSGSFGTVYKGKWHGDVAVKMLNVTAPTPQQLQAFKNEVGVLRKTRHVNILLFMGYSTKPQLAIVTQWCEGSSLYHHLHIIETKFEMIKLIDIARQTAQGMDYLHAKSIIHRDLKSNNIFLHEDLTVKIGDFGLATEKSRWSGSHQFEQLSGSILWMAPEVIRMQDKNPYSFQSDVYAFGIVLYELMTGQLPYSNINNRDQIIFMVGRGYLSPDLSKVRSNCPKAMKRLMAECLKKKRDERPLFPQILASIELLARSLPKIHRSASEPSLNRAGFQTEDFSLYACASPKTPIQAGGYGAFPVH

For experiment [2], the target named is T1, Serine/threonine-protein kinase B-raf. In words: Inhibition of B-Raf V600E mutant-mediated ERK phosphorylation in human A375 cells after 3 hrs by immunoblotting method. The format is cell-based, A-375. Conditions: in the assay text read “whole cell ELISA” for “immunoblotting method”. An outline of the steps: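 A375 (B-Raf V600E) cells are seeded overnight, then exposed to inhibitors for 3 h at 37 °C. Cells are fixed, permeabilized and blocked overnight. They are probed 1 h with anti-phospho-ERK antibody, then with HRP-linked reagent. The TMB substrate is read as optical density at 650 nm.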

Usually IC50 stands for the point on the concentration scale where inhibition reaches its midpoint. Regarding `Cc1ccc(-c2ccc(C(=O)N3N=C(c4cccnc4)CC3c3ccccc3O)o2)cc1` (configuration not stated), the IC50 in experiment [1] was determined as 58 nM; in experiment [2] it was 2400 nM.

Consider `O=C(c1[nH]nc2c1CCC2)N1N=C(c2cccnc2)CC1c1ccccc1O` (configuration not stated), for which the IC50 in experiment [1] is 7 nM; in experiment [2], 350 nM. As for `O=C(c1cc(-c2ccc3c(c2)OCCO3)n[nH]1)N1N=C(c2cccnc2)CC1c1ccccc1O` (configuration not stated), the results for the IC50 in experiment [1] and in experiment [2] were 10.7 nM and 240 nM, respectively.

For `O=C(c1cccc(C(F)(F)F)c1F)N1N=C(c2cccnc2)CC1c1ccccc1O` (configuration not stated), the IC50 in experiment [1] is > 10000 nM. Turning to `O=C(c1cccc(-n2cnnn2)c1)N1N=C(c2cccnc2)CC1c1ccccc1O` (configuration not stated), the IC50 is 28 nM in experiment [1] and > 10000 nM in experiment [2]. Regarding `COc1ccc(-c2cc(C(=O)N3N=C(c4cccnc4)CC3c3ccccc3O)no2)cc1` (configuration not stated), the half-inhibitory concentration (IC50) in experiment [1] was 15.4 nM; in experiment [2], 460 nM. `O=C(c1ccc(-c2cccnc2)s1)N1N=C(c2cccnc2)CC1c1ccccc1O` (single isomer, unassigned; later eluting): the IC50 in experiment [1] was 15 nM; in experiment [2] it was 280 nM. With `O=C(c1cc(F)cc(C(F)(F)F)c1)N1N=C(c2cccnc2)CC1c1ccccc1O` (configuration not stated), the figures for the IC50 in experiment [1] and in experiment [2] were 110 nM and 9500 nM, respectively. Molecule `O=C(c1ccc(-c2ccc(Cl)cc2)s1)N1N=C(c2cccnc2)CC1c1ccccc1O` (configuration not stated) registered an IC50 in experiment [1] of 140 nM. Regarding `O=C(c1ccc(-c2cccnc2)s1)N1N=C(c2cccnc2)CC1c1ccccc1O` (single isomer, unassigned; early eluting), the IC50 was determined as 1200 nM in experiment [1] and 14000 nM in experiment [2]. Regarding `O=C(c1ccc(-c2ccccc2)o1)N1N=C(c2cccnc2)CC1c1ccccc1O` (configuration not stated), the IC50 came out at 16 nM in experiment [1] and 1700 nM in experiment [2]. As for `O=C(c1ccc(F)c(C(F)(F)F)c1)N1N=C(c2cccnc2)CC1c1ccccc1O` (configuration not stated), the IC50 in experiment [1] turned out to be 200 nM; in experiment [2], 3800 nM.

Consider `O=C(c1cc(-c2ccco2)on1)N1N=C(c2cccnc2)CC1c1ccccc1O` (configuration not stated), for which the IC50 is 5.6 nM in experiment [1] and 970 nM in experiment [2]. Turning to `O=C(c1ccc(F)cc1C(F)(F)F)N1N=C(c2cccnc2)CC1c1ccccc1O` (configuration not stated), in experiment [1], the IC50 was > 10000 nM.

As to `O=C(c1cc(-c2cccs2)n[nH]1)N1N=C(c2cccnc2)CC1c1ccccc1O` (configuration not stated), the IC50 in experiment [1] stood at 10.3 nM; in experiment [2] it was 410 nM. Regarding `COc1ccc(-c2ccc(C(=O)N3N=C(c4cccnc4)CC3c3ccccc3O)o2)cc1` (configuration not stated), the values for the IC50 in experiment [1] and in experiment [2] were 18 nM and 3700 nM, respectively. Take `O=C(c1cc(-c2ccc3c(c2)OCO3)on1)N1N=C(c2cccnc2)CC1c1ccccc1O` (configuration not stated): the IC50 in experiment [1] turned out to be 8.6 nM; in experiment [2] it was 600 nM. With `O=C(c1cn2c(n1)sc1ccccc12)N1N=C(c2cccnc2)CC1c1ccccc1O` (configuration not stated), the IC50 stood at 9.1 nM in experiment [1] and 61 nM in experiment [2]. `O=C(c1cccc2c(F)cccc12)N1N=C(c2cccnc2)CC1c1ccccc1O` (configuration not stated): in experiment [1], the IC50 is > 10000 nM. The same measure, in the same setting: as for `O=C(c1ccccc1Oc1ccccc1)N1N=C(c2cccnc2)CC1c1ccccc1O` (configuration not stated), the figure is > 10000 nM. In the case of `O=C(CC1CC1)N1N=C(c2cccnc2)CC1c1ccccc1O` (configuration not stated), the IC50 was 83 nM in experiment [1] and 8000 nM in experiment [2]. For `COc1cccc(-c2cc(C(=O)N3N=C(c4cccnc4)CC3c3ccccc3O)no2)c1` (configuration not stated) the same measures were 6.7 nM and 930 nM.

As to `O=C(c1ccc([N+](=O)[O-])o1)N1N=C(c2cccnc2)CC1c1ccccc1O` (configuration not stated), the IC50 in experiment [1] was 130 nM. On to `Cc1nc(-c2ccccc2)sc1C(=O)N1N=C(c2cccnc2)CC1c1ccccc1O` (configuration not stated), for which the IC50 is 37.9 nM in experiment [1] and 1300 nM in experiment [2]. With `O=C(c1cc(-c2ccccc2O)on1)N1N=C(c2cccnc2)CC1c1ccccc1O` (configuration not stated), the IC50 in experiment [1] came to 14.3 nM; in experiment [2] it was 130 nM.

As for `O=C(c1cc(-c2ccccc2)no1)N1N=C(c2cccnc2)CC1c1ccccc1O` (configuration not stated), the IC50 in experiment [1] was determined as 8 nM; in experiment [2], 1100 nM.

`O=C(c1cc2c(s1)CCC2)N1N=C(c2cccnc2)CC1c1ccccc1O` (configuration not stated): the IC50 in experiment [1] was 6.9 nM; in experiment [2], 920 nM. In turn, `O=C(c1cccc(Oc2ccccc2)c1)N1N=C(c2cccnc2)CC1c1ccccc1O` (configuration not stated) showed an IC50 in experiment [1] of 156 nM. Turning to `O=C(c1cncc(-c2cccs2)c1)N1N=C(c2cccnc2)CC1c1ccccc1O` (configuration not stated), the IC50 was 260 nM in experiment [1] and > 10000 nM in experiment [2]. As to `O=S(=O)(c1ccc(-c2cccnc2)s1)N1N=C(c2cccnc2)CC1c1ccccc1O` (configuration not stated), the results for the IC50 in experiment [1] and in experiment [2] were 2000 nM and > 10000 nM, respectively. The molecule `N#Cc1ccccc1S(=O)(=O)N1N=C(c2cccnc2)CC1c1ccccc1O` (configuration not stated) displayed an IC50 in experiment [1] of 450 nM. Molecule `O=C(c1cc(-c2ccc(Cl)cc2)cs1)N1N=C(c2cccnc2)CC1c1ccccc1O` (configuration not stated) registered an IC50 in experiment [1] of 216 nM. The molecule `O=C(c1ccc(C(F)(F)F)c(F)c1)N1N=C(c2cccnc2)CC1c1ccccc1O` (configuration not stated) showed an IC50 in experiment [1] of 660 nM. This IC50 is about 3.1-fold higher than that of the molecule before. On to `O=C(c1ccc(-c2ccccc2)[nH]1)N1N=C(c2cccnc2)CC1c1ccccc1O` (configuration not stated), for which the IC50 turned out to be 41.5 nM in experiment [1] and 1100 nM in experiment [2]. With `O=C(c1ccccc1-c1ccc(F)cc1)N1N=C(c2cccnc2)CC1c1ccccc1O` (configuration not stated), the IC50 in experiment [1] was > 10000 nM. Turning to `Cc1nc(-c2cccnc2)sc1C(=O)N1N=C(c2cccnc2)CC1c1ccccc1O` (configuration not stated), the figures for the IC50 in experiment [1] and in experiment [2] were 8.1 nM and 940 nM, respectively.

For `O=C(c1cc(-c2ccccc2)on1)N1N=C(c2cccnc2)CC1c1ccccc1O` (configuration not stated), the IC50 in experiment [1] was 8 nM; in experiment [2], 810 nM. `O=C(c1ccc(-c2cccnc2)s1)N1N=C(c2cccnc2)CC1c1ccccc1O` (configuration not stated): the IC50 amounted to 18.7 nM in experiment [1] and 180 nM in experiment [2].

`Cc1nc(-c2cnccn2)sc1C(=O)N1N=C(c2cccnc2)CC1c1ccccc1O` (configuration not stated): the IC50 worked out at 6.5 nM in experiment [1] and 710 nM in experiment [2].
